Test results from ChEMBL document CHEMBL5724801, “EUbOPEN Chemogenomics Library - Multiplex” (2024).
Values joined by “and” are separate entries in the source; they are usually repeats but may differ in a detail not shown here. Identical values can stand only once.

System: Fibroblast
Assay: Multiplex assay against human fibroblast
Assay type: toxicity, cell-based
Outline: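 Per cents of healthy-nucleus cells form the tubulin, mitochondrial-mass and membrane-permeability phenotype values. Live cells were stained at seeding with Hoechst33342, BioTracker Green Microtubule Cytoskeleton Dye, MitoTracker Red and Annexin V Alexa Fluor 680. After compound addition they were imaged on a CQ1 microscope at 37°C and 5% CO2, and CellPathfinder machine-learning gating split them into Hoechst high-intensity objects or normal cells, normal cells into healthy, pyknosed or fragmented nuclei, and pyknosed cells into mitotic or apoptotic.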

[1] = 12 h, 1 µM, compound concentration 1 uM
[2] = 12 h, 10 µM, compound concentration 10 uM
[3] = 24 h, 1 µM, compound concentration 1 uM
[4] = 24 h, 10 µM, compound concentration 10 uM
[5] = 48 h, 1 µM, compound concentration 1 uM
[6] = 48 h, 10 µM, compound concentration 10 uM

For `COc1ccc(CC(=O)NC(N/C(=N/C#N)Nc2cccc3ncccc23)C(C)(C)C)cc1OC` (centres undefined), the “Population Fragmented Nuclei (%)” value [1] was 9.24% and 8.25%, the “Population Healthy Nuclei (%)” value [1] was 64.67% and 81.55% and the “Population Hoechst High Intensity Objects (%)” value [1] was 0%. For the same compound, the “Population Membrane Permeable-Phenotype (%)” value [1] was 1.68% and 2.98%, the “Population Mitochondria Different-Phenotype (%)” value [1] was 8.4% and 6.55% and the “Population Mitotic Cells (%)” value [1] was 95.83% and 85.71%. For the same compound, the “Population Normal (%)” value [1] was 100%, the “Population Pyknosed Nuclei (%)” value [1] was 26.09% and 10.19% and the “Population Tubulin-Different-Phenotype (%)” value [1] was 12.61% and 16.67%. The “Total Cell Count” value [1] was 184 and 206, the “Population Apoptotic (%)” value [2] was 10.96% and 24.49% and the “Population Fragmented Nuclei (%)” value [2] was 7.46% and 8.67%. For the same compound, the “Population Healthy Nuclei (%)” value [2] was 56.22% and 63.01%, the “Population Hoechst High Intensity Objects (%)” value [2] was 0% and the “Population Membrane Permeable-Phenotype (%)” value [2] was 9.73% and 2.75%. The “Population Mitochondria Different-Phenotype (%)” value [2] was 7.96% and 16.51%, the “Population Mitotic Cells (%)” value [2] was 89.04% and 75.51% and the “Population Normal (%)” value [2] was 100%. The “Population Pyknosed Nuclei (%)” value [2] was 36.32% and 28.32%, the “Population Tubulin-Different-Phenotype (%)” value [2] was 26.55% and 38.53% and the “Total Cell Count” value [2] was 201 and 173. For the same compound, the “Population Fragmented Nuclei (%)” value [3] was 11.21% and 6.25%, the “Population Healthy Nuclei (%)” value [3] was 68.16% and 81.25% and the “Population Hoechst High Intensity Objects (%)” value [3] was 0%. For the same compound, the “Population Membrane Permeable-Phenotype (%)” value [3] was 3.95% and 0%, the “Population Mitochondria Different-Phenotype (%)” value [3] was 10.53% and 7.1% and the “Population Mitotic Cells (%)” value [3] was 95.65% and 76.92%. The “Population Normal (%)” value [3] was 100%, the “Population Pyknosed Nuclei (%)” value [3] was 20.63% and 12.5% and the “Population Tubulin-Different-Phenotype (%)” value [3] was 19.08% and 13.02%. The “Total Cell Count” value [3] was 223 and 208, the “Population Fragmented Nuclei (%)” value [4] was 5.12% and 8.43% and the “Population Healthy Nuclei (%)” value [4] was 64.65% and 75.3%. The “Population Hoechst High Intensity Objects (%)” value [4] was 0%, the “Population Membrane Permeable-Phenotype (%)” value [4] was 7.19% and 2.4% and the “Population Mitochondria Different-Phenotype (%)” value [4] was 10.07% and 8%. The “Population Mitotic Cells (%)” value [4] was 92.31% and 70.37%, the “Population Normal (%)” value [4] was 100% and the “Population Pyknosed Nuclei (%)” value [4] was 30.23% and 16.27%. The “Population Tubulin-Different-Phenotype (%)” value [4] was 33.09% and 40.8%, the “Total Cell Count” value [4] was 215 and 166 and the “Population Apoptotic (%)” value [5] was 0% and 18.75%. For the same compound, the “Population Fragmented Nuclei (%)” value [5] was 7.56% and 7.18%, the “Population Healthy Nuclei (%)” value [5] was 85.29% and 85.17% and the “Population Hoechst High Intensity Objects (%)” value [5] was 0%. For the same compound, the “Population Membrane Permeable-Phenotype (%)” value [5] was 0.99% and 1.12%, the “Population Mitochondria Different-Phenotype (%)” value [5] was 11.82% and 3.37% and the “Population Mitotic Cells (%)” value [5] was 100% and 81.25%. For the same compound, the “Population Normal (%)” value [5] was 100%, the “Population Pyknosed Nuclei (%)” value [5] was 7.14% and 7.66% and the “Population Tubulin-Different-Phenotype (%)” value [5] was 5.42% and 14.04%. The “Total Cell Count” value [5] was 238 and 209, the “Population Apoptotic (%)” value [6] was 27.78% and 30.77% and the “Population Fragmented Nuclei (%)” value [6] was 8.23% and 15.18%. The “Population Healthy Nuclei (%)” value [6] was 83.98% and 78.01%, the “Population Hoechst High Intensity Objects (%)” value [6] was 0% and the “Population Mitochondria Different-Phenotype (%)” value [6] was 12.89% and 4.03%. The “Population Mitotic Cells (%)” value [6] was 72.22% and 69.23%, the “Population Normal (%)” value [6] was 100% and the “Population Pyknosed Nuclei (%)” value [6] was 7.79% and 6.81%. For the same compound, the “Population Tubulin-Different-Phenotype (%)” value [6] was 17.01% and 47.65% and the “Total Cell Count” value [6] was 231 and 191.

`COc1cc(N2CCN(C)CC2)ccc1Nc1nccc(-c2cn(C)c3cnccc23)n1` was tested, and the “Population Apoptotic (%)” value [1] was 11.76% and 10%, the “Population Fragmented Nuclei (%)” value [1] was 12.81% and 10.18% and the “Population Healthy Nuclei (%)” value [1] was 70.44% and 80.97%. The “Population Hoechst High Intensity Objects (%)” value [1] was 0%, the “Population Membrane Permeable-Phenotype (%)” value [1] was 3.5% and 4.92% and the “Population Mitochondria Different-Phenotype (%)” value [1] was 9.79% and 6.56%. For the same compound, the “Population Mitotic Cells (%)” value [1] was 88.24% and 90%, the “Population Normal (%)” value [1] was 100% and the “Population Pyknosed Nuclei (%)” value [1] was 16.75% and 8.85%. For the same compound, the “Population Tubulin-Different-Phenotype (%)” value [1] was 16.78% and 35.52%, the “Total Cell Count” value [1] was 203 and 226 and the “Population Apoptotic (%)” value [2] was 3.08% and 5.97%. For the same compound, the “Population Healthy Nuclei (%)” value [2] was 41.67% and 59.65%, the “Population Hoechst High Intensity Objects (%)” value [2] was 0% and the “Population Membrane Permeable-Phenotype (%)” value [2] was 13.85% and 8.82%. For the same compound, the “Population Mitochondria Different-Phenotype (%)” value [2] was 35.38% and 54.9%, the “Population Mitotic Cells (%)” value [2] was 96.92% and 94.03% and the “Population Normal (%)” value [2] was 100%. For the same compound, the “Population Pyknosed Nuclei (%)” value [2] was 41.67% and 39.18%, the “Population Tubulin-Different-Phenotype (%)” value [2] was 55.38% and 85.29% and the “Total Cell Count” value [2] was 156 and 171. For the same compound, the “Population Apoptotic (%)” value [3] was 21.74% and 7.69%, the “Population Fragmented Nuclei (%)” value [3] was 12.15% and 10.47% and the “Population Healthy Nuclei (%)” value [3] was 77.1% and 84.5%. The “Population Hoechst High Intensity Objects (%)” value [3] was 0%, the “Population Membrane Permeable-Phenotype (%)” value [3] was 4.85% and 5.05% and the “Population Mitochondria Different-Phenotype (%)” value [3] was 10.3% and 3.21%. For the same compound, the “Population Mitotic Cells (%)” value [3] was 78.26% and 92.31%, the “Population Normal (%)” value [3] was 100% and the “Population Pyknosed Nuclei (%)” value [3] was 10.75% and 5.04%. The “Population Tubulin-Different-Phenotype (%)” value [3] was 13.94% and 38.53%, the “Total Cell Count” value [3] was 214 and 258 and the “Population Apoptotic (%)” value [4] was 5.77% and 8.77%. The “Population Healthy Nuclei (%)” value [4] was 47.62% and 66.67%, the “Population Hoechst High Intensity Objects (%)” value [4] was 0% and the “Population Membrane Permeable-Phenotype (%)” value [4] was 2.86% and 10.48%. The “Population Mitochondria Different-Phenotype (%)” value [4] was 41.43% and 41.13%, the “Population Mitotic Cells (%)” value [4] was 94.23% and 91.23% and the “Population Normal (%)” value [4] was 100%. The “Population Pyknosed Nuclei (%)” value [4] was 35.37% and 30.65%, the “Population Tubulin-Different-Phenotype (%)” value [4] was 70% and 74.19% and the “Total Cell Count” value [4] was 147 and 186. The “Population Fragmented Nuclei (%)” value [5] was 17.86% and 7.25%, the “Population Healthy Nuclei (%)” value [5] was 77.23% and 87.02% and the “Population Hoechst High Intensity Objects (%)” value [5] was 0%. The “Population Membrane Permeable-Phenotype (%)” value [5] was 0% and 1.75%, the “Population Mitochondria Different-Phenotype (%)” value [5] was 12.72% and 3.95% and the “Population Mitotic Cells (%)” value [5] was 100% and 66.67%. For the same compound, the “Population Normal (%)” value [5] was 100%, the “Population Pyknosed Nuclei (%)” value [5] was 4.91% and 5.73% and the “Population Tubulin-Different-Phenotype (%)” value [5] was 12.72% and 38.16%. The “Total Cell Count” value [5] was 224 and 262, the “Population Fragmented Nuclei (%)” value [6] was 16.88% and 21.97% and the “Population Healthy Nuclei (%)” value [6] was 73.75% and 64.57%. For the same compound, the “Population Hoechst High Intensity Objects (%)” value [6] was 0%, the “Population Membrane Permeable-Phenotype (%)” value [6] was 5.08% and 2.08% and the “Population Mitochondria Different-Phenotype (%)” value [6] was 31.36% and 25%. For the same compound, the “Population Mitotic Cells (%)” value [6] was 66.67% and 90%, the “Population Normal (%)” value [6] was 100% and the “Population Pyknosed Nuclei (%)” value [6] was 9.38% and 13.45%. The “Population Tubulin-Different-Phenotype (%)” value [6] was 44.92% and 80.56% and the “Total Cell Count” value [6] was 160 and 223.
